GalR3 antagonist – GalR3 antagonists in HEK293 cells, primary screen, cell-based, fluorescence readout | Galanin receptor type 3 (Homo sapiens), O60755 | HEK293 GalR3-CNG cAMP membrane potential fluorescence; galR3 body fused to GalR1 C-terminus | inhibition, % at 3 µM | 360,000 tested, 0.44% active;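 active = inhibition above the screen-wide average plus 3 SD, cut at about 13% in these data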;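 note: forskolin and galanin both at EC90 stimulate the cells; cAMP rise reported by CNG channel membrane potential dye signal; 0% = forskolin plus galanin with DMSO and 100% = forskolin alone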
697 NFkB inh – inhibitors of PMA/ionomycin-induced NF-kB reporter, 697 cells, primary screen, B-cell NF-kB inhibitor project, cell-based, luminescence, uHTS. 330,000 tested, 0.33% active. inhibition, % at 4 µM. 697 B-cell NF-kB luciferase reporter, 16 h; in the data active = inhibition above about 35%
NR2E3 ag-1 – NR2E3 agonists in two-hybrid cells, primary screen, cell-based, luminescence, CHO-S, Gal4-NCOR/VP16-NR2E3; luciferase; 360,000 tested, 0.35% active; inhibition of corepressor binding, % at 3.98 µM; Photoreceptor-specific nuclear receptor (Homo sapiens), Q9Y5X4;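 active = inhibition above the mean of all tested compounds plus 3 SD, cut at about 70% in these data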;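 note: 0% = DMSO with NR2E3 transfected cells and 100% = cells lacking NR2E3 construct; higher means lower luciferase signal from less NR2E3 corepressor binding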
Target sequence (Q9Y5X4 whole entry, looked up, the tested form may be a part): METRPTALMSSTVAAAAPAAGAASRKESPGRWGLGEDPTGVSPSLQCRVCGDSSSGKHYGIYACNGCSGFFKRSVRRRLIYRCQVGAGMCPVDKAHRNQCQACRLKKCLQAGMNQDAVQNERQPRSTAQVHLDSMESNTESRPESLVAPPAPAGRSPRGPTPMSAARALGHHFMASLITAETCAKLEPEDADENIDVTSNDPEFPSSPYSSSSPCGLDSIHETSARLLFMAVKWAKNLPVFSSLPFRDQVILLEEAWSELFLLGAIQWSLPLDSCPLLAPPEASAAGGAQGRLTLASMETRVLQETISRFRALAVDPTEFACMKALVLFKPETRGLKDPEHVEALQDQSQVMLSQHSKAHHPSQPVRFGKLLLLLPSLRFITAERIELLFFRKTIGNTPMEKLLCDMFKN
Jurkat NFkB inh – inhibitors of induced NF-kB luciferase reporter, primary screen, TCR NF-kB activation inhibitor project, cell-based, luminescence, uHTS. AID 435003, 2010. 330,000 tested, 0.53% active. inhibition, % at 4 µM. Jurkat, PMA/ionomycin-induced NF-kB luciferase reporter; in the data active = inhibition above about 50%
NR2E3 ag-2 – inhibitors of NR2E3-RetCOR corepressor binding, primary screen, NR2E3 agonist project, biochemical, TR-FRET, GST-NR2E3, biotin-RetCOR. Photoreceptor-specific nuclear receptor (Homo sapiens), Q9Y5X4. 1536-well. inhibition of corepressor binding, % at 4.78 µM. 320,000 tested, 0.12% active. AID 2300, 2010;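 active = percent inhibition above the cutoff of mean plus 3 SD of all tested compounds, set per screening campaign, cut at about 20% in these data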;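 note: 0% = DMSO wells and 100% = biotin wells as full block of FRET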
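Test system: GST-NR2E3 and biotin-RetCOR proteins | Quantity: 1.35 nM GST-tagged NR2E3 final | Medium: Tris pH 7.5 | Also added: 7 nM biotin-RetCOR | Dosing: Compound at 4.8 µM, single dose | Timing: 5 h at 4 °C | Detection: Time-resolved FRET | Read-out basis: Percent inhibition | Benchmarks: Biotin wells as high control, 0.6% DMSO wells as low control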
JMJD2C inh – inhibitors of GASC-1 histone demethylase, primary screen, biochemical, fluorescence, DELFIA europium. Lysine-specific demethylase 4C (Homo sapiens), Q9H3R0. GST-JMJD2C(1-420) H3K9me3 demethylation. inhibition, % at 2.35 µM. 330,000 tested, 0.069% active. AID 2099, 2009;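 active = more than half of a compound's replicate wells show inhibition beyond 50%, single wells judged on their own value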;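 note: signal counts dimethyl H3K9 product captured on neutravidin plate; 0% = median of DMSO wells and 100% = 0.3 times that DMSO median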
GalR3 conf – GalR3 antagonist hit confirmation, cell-based, fluorescence, triplicate; shares compounds with GalR3 antagonist; HEK293 GalR3 CNG cAMP biosensor, membrane potential fluorescence; galR3 fused to GalR1 carboxy tail; challenged with forskolin and galanin at EC90; inhibition, % at 3 µM; 1,600 tested, 59% active; AID 652245, 2013;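 active = inhibition above the primary screen's cutoff, the mean inhibition of all screened compounds plus 3 SD, cut at about 13% in these data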;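 note: 0% = forskolin plus galanin and 100% = forskolin alone with DMSO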
CNG parental – nonspecific cAMP agonists in parental HEK-CNG cells, counter-screen for GalR3 antagonist project, cell-based, fluorescence, high throughput; shares compounds with GalR3 antagonist; HEK293-CNG parental cells, cAMP membrane potential fluorescence; normalised: DMSO wells 0%, forskolin wells 100%; activation, % at 3 µM; 1,600 tested, 10% active; AID 652268, 2013; in the data active = activation above about 1.3%
* = called active by the depositor; i = inactive; nt = not tested or not shown; ! = not confirmed by another sample. Only some compounds are listed: those with a hit (about 1.5% of all), similar ones and a draw of the others.

SMILES	GalR3 antagonist	697 NFkB inh	NR2E3 ag-1	Jurkat NFkB inh	NR2E3 ag-2	JMJD2C inh	GalR3 conf	CNG parental
COc1cccc(NC(=O)c2ccccc2F)c1	-6	-111	-70	-103	4	-5	nt	nt
CCc1ccc(Nc2cc(C)nc3ncnn23)cc1	-8	12	17	8	2	1	nt	nt
CCOCCCNc1ccc(N2C(=O)CCCC2=O)cc1[N+](=O)[O-]	-12	8	-7	-19	-4	4	nt	nt
CCOC(=O)C(C)Sc1nnc(-c2ccccc2O)n1-c1ccc(C)cc1 (configuration not stated)	-5	-7	-34	-9	-2	4	nt	nt
Nc1nc2ccccc2cc1C(=O)NCc1ccc(-c2ccccc2)cc1	87*	nt	nt	nt	nt	nt	97*	0
COc1ccc(CCNC(=O)CSc2ccc(-c3ccco3)nn2)cc1	13*	-9	-11	6	1	-16	6	0
CC1CCC(NC(=O)CCS(=O)(=O)c2ccc3c(c2)NC(=O)C(C)S3)CC1 (configuration not stated)	-7	3	7	21	1	-4	nt	nt
COc1cccc(NC(=O)C2(C)CCN2C(=O)CC2CCCC2)c1 (configuration not stated)	-7	nt	-21	nt	nt	nt	nt	nt
O=C(O)c1cc(-c2ccccc2)nc2nc(N3CCCCC3)sc12	13*	18	nt	6	3	3	0	0
COCCCn1c(-c2cccc(Cl)c2)nc2c1c(=O)[nH]c(=O)n2Cc1ccccc1	-7	12	-3	-6	-1	8	nt	nt
CCOc1ccccc1C(=O)OCC(=O)Nc1cccc(S(=O)(=O)N2CCCC2)c1	-7	-3	-14	6	nt	5	nt	nt
CCOc1cc(C(C(=O)NCC2CCCO2)N(C(=O)Cn2nnc3ccccc32)c2ccccc2C(C)=O)ccc1O (configuration not stated)	15*	3	-7	1	-3	1	14*	0
Cc1nnc(NC(=O)C(C)Sc2nnc(CCNC(=O)c3ccccc3F)n2C)s1 (configuration not stated)	13*	16	-25	22	2	6	5	0
CCOC(=O)c1ccccc1NC(=O)Cc1ccc(OC)c(S(=O)(=O)N2CCOCC2)c1	2	1	-16	1	nt	4	nt	nt
O=C(Nc1ccccc1)c1ccc(Br)c(S(=O)(=O)Nc2cccnc2)c1	6	-20	-17	-3	3	-8	nt	nt
CCN(CC)c1ccc(/C=C(/C#N)C(=O)NC(C)C)o1	13*	12	-14	-21	-9	3	-2	0
O=S(=O)(Nc1nc2ccccc2nc1N1CCc2ccccc2C1)c1ccc(Br)cc1	-9	nt	-142	nt	2	3	nt	nt
O=C(O)C1CCCN1C(=O)C1CCN(S(=O)(=O)c2cccc(C(F)(F)F)c2)CC1 (configuration not stated)	-4	-16	0	5	nt	nt	nt	nt
O=C(O)COc1ccc(/C=C/c2ccc3cccc([N+](=O)[O-])c3n2)cc1	16*	17	9	7	-8	0	21*	0
CC(C)c1ccc(NC(=O)C2=NNC(=O)CC2)cc1	-3	-101	-128	-54	-3	-7	nt	nt
O=C(C(=O)N1CCC(Cc2ccccc2)CC1)c1ccccc1	16*!	nt	nt	nt	nt	nt	-2	0
Cc1cc(NC(=O)CSc2[nH]c(=O)cc(C(F)(F)F)c2C#N)no1	-2	22	7	-9	1	-2	nt	nt
COc1cc(/C=N\NC(=O)c2ccc(-c3ccccc3)cc2)cc(Br)c1O	15*	12	-11	-1	4	-1	41*	0
CCOc1cc(CNCc2ccccc2)ccc1OCc1ccc(Cl)cc1	42*	-15	16	24	6	-18	26*	5.5*
CCOC(=O)c1cccc(NC(=O)Nc2ccc(OCC)cc2)c1	-1	-54	-158	-25	-1	-1	nt	nt
SMILES	GalR3 antagonist	697 NFkB inh	NR2E3 ag-1	Jurkat NFkB inh	NR2E3 ag-2	JMJD2C inh	GalR3 conf	CNG parental
Cc1ccc(C(=O)NCC(=O)N(C)CC(=O)Nc2c(Cl)cccc2Cl)s1	-3	-1	22	11	7	15	nt	nt
CN1CC(=O)N(CC(=O)Nc2ccc3c(c2)CCC3)C1=O	24*	8	-2	9	1	19	4	0
COc1ccc(-c2csc3ncn(Cc4ccccc4)c(=O)c23)cc1	4	-8	13	-12	3	-12	nt	nt
COc1cc(NC(=O)c2cc(C)on2)cc(C(=O)Nc2cccc(C(F)(F)F)c2)c1	-5	23	-16	-13	-1	-5	5	0
COc1cc(C(=O)N(C)C2CCCCC2)cc(OC)c1OC	-4	nt	5	nt	nt	nt	nt	nt
Cc1cccc(OCc2nnc(SCC(=O)c3ccccc3)o2)c1	-3	34	-33	-13	4	25	nt	nt
COc1ccc(NC(=O)C(=S)N2CCCC2)cc1	16*	-18	-38	-13	-2	2	1	0
N#C/C(N=Nc1ccccc1O)=N\Nc1ccccc1O	61*	-89	-6	0	-4	87*	84*	-2
NC(=O)c1cccnc1Nc1ccccc1Cl	19*	4	-44	-16	1	-10	-6	0
CN1CCN(c2ccc(CNS(=O)(=O)Cc3cccc(C(F)(F)F)c3)cc2)CC1	60*	-36	37	43	-2	-15	111*	0
O=C1[C@H](Cc2ccccc2)NCCCC[C@@H](c2ccc(Cl)cc2)N1Cc1ccccc1	nt	nt	8	nt	nt	nt	1	2.3*
CCC1=Nc2cc(C(=O)NCc3ccco3)ccc2Sc2ccc(Cl)cc21	8	-9	9	22	2	3	nt	nt
